Data: ChEMBL document CHEMBL1773037, “Evaluation of superior BACE1 cleavage sequences containing unnatural amino acids” (Bioorg Med Chem, 2011)

Substrate: CC[C@H](C)[C@H](N)C(=O)N[C@@H](CCCCN)C(=O)N[C@H](C(=O)N[C@@H](CCC(=O)O)C(=O)N[C@@H](CCC(=O)O)C(=O)N[C@H](C(=O)N[C@@H](CO)C(=O)N[C@@H](CCC(=O)O)C(=O)N[C@H](C(=O)N[C@@H](CC(N)=O)C(=O)N[C@@H](CC(C)C)C(=O)N[C@@H](CC(=O)O)C(=O)N[C@@H](C)C(=O)N[C@@H](CCC(=O)O)C(=O)N[C@@H](Cc1ccccc1)C(=O)N[C@@H](CCCNC(=N)N)C(=O)N[C@@H](Cc1cnc[nH]1)C(=O)N[C@@H](CC(=O)O)C(=O)N[C@@H](CO)C(=O)NCC(N)=O)C(C)C)[C@@H](C)CC)[C@@H](C)O
Test: Activity of recombinant BACE assessed as substrate cleavage at 105 uM after 15 mins by HPLC analysis
Procedure, shortened: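 Kinetic run: rBACE1 (33 nM) added to eicosapeptide amide at final concentrations 0–105, 37 °C, 15 min. Aliquots analysed by HPLC, and initial rates taken from the decrease in substrate peak area. Km obtained from a plot of [S]/v versus [S]. Measurements done three times and averaged.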

B1: Beta-secretase 1 (Homo sapiens), P56817 (protein)
chain: MAQALPWLLLWMGAGVLPAHGTQHGIRLPLRSGLGGAPLGLRLPRETDEEPEEPGRRGSFVEMVDNLRGKSGQGYYVEMTVGSPPQTLNILVDTGSSNFAVGAAPHPFLHRYYQRQLSSTYRDLRKGVYVPYTQGKWEGELGTDLVSIPHGPNVTVRANIAAITESDKFFINGSNWEGILGLAYAEIARPDDSLEPFFDSLVKQTHVPNLFSLQLCGAGFPLNQSEVLASVGGSMIIGGIDHSLYTGSLWYTPIRREWYYEVIIVRVEINGQDLKMDCKEYNYDKSIVDSGTTNLRLPKKVFEAAVKSIKAASSTEKFPDGFWLGEQLVCWQAGTTPWNIFPVISLYLMGEVTNQSFRITILPQQYLRPVEDVATSQDDCYKFAISQSSTGTVMGAVIMEGFYVVFDRARKRIGFAVSACHVHDEFRTAAVEGPFVTLDMEDCGYNIPQTDESTLMTIAYVMAAICALFMLPLCLMVCQWRCLRCLRQQHDDFADDISLLK
Km: 5.5 µM | kcat: 1720 s⁻¹
